Activity calls are given as the source filed them. The rule behind the calls is not given here. Square brackets hold non-standard residues; d marks the D form. Peptide text beside a SMILES is read from it. pGlu = O=C1CC[C@@H](C(=O)O)N1
Experiments:
[1] = system: Rattus norvegicus; assay: In vivo activation of LH-RH receptor in immature rat assessed as release of luteinizing hormone relative to control; type: functional
Summary of the method: (§1)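 Immature male rats were injected sc with agonist, LH-RH or saline and followed over 0.25–4 h, with blood sampled at intervals. Serum LH was measured by double antibody radioimmunoassay and FSH by radioimmunoassay, against NIH-LH-S17 and NIAMD-rat-FSH-RP1 standards.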

[2] = system: Rattus norvegicus; assay: In vivo activation of LH-RH receptor in immature rat assessed as release of follicle-stimulating hormone relative to control; type: functional; summary of the method: as §1
[3] = system: Rattus norvegicus; assay: In vivo activation of LH-RH receptor in immature rat assessed as release of follicle-stimulating hormone in serum at 50 ng, sc measured over 4 hrs by radioimmunoassay; type: functional, organism-based; summary of the method: as §1
[4] = system: Rattus norvegicus; assay: In vivo activation of LH-RH receptor in immature rat assessed as release of luteinizing hormone in serum at 50 ng, sc measured over 4 hrs by double antibody radioimmunoassay; type: functional, organism-based; summary of the method: as §1
[5] = system: Rattus norvegicus; assay: In vivo inhibition of LH-RH receptor in immature rat assessed as inhibition of LH-RH-stimulated luteinizing hormone release in serum at 300 ug, sc administered 1 hr prior to LH-RH addition measured after 30 mins relative to vehicle-treated control; type: functional
Summary of the method: (§2)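 Immature male rats received 300 μg peptide sc in 20% propylene glycol-saline, or vehicle alone. Synthetic LH-RH (200 ng) or saline was injected at the same time or later, over a 4-h period. Blood was taken 30 min after LH-RH. Serum LH and FSH were measured by radioimmunoassay (double antibody for LH), and percent inhibition of serum gonadotropin was calculated.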

[6] = system: Rattus norvegicus; assay: Antiovulatory activity in Sprague-Dawley rat at 1.5 mg, sc administered at 12 pm on proestrous day relative to vehicle-treated control; type: functional
Summary of the method: (§3)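 Adult female SD rats (~200 g), 14 h light/10 h dark, with vaginal smears checked daily from 14 days after arrival. Only rats with at least two successive regular 4-day cycles were used. Peptide was given sc in propylene glycol-saline on the proestrous afternoon. Rats were killed the next day and oviducts inspected for ova. Read-out was % inhibition of ovulation and ova count (±SE) in ovulating rats.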

[7] = system: Rattus norvegicus; assay: In vivo inhibition of LH-RH receptor in immature rat assessed as inhibition of LH-RH-stimulated luteinizing hormone release in serum at 300 ug, sc administered 4 hrs prior to LH-RH addition measured after 30 mins relative to vehicle-treated control; type: functional; summary of the method: as §2
[8] = system: Rattus norvegicus; assay: In vivo inhibition of LH-RH receptor in immature rat assessed as inhibition of LH-RH-stimulated follicle-stimulating hormone release in serum at 300 ug, sc administered 1 hr prior to LH-RH addition measured after 30 mins relative to vehicle-treated control; type: functional; summary of the method: as §2
[9] = system: Rattus norvegicus; assay: In vivo inhibition of LH-RH receptor in immature rat assessed as inhibition of LH-RH-stimulated follicle-stimulating hormone release in serum at 300 ug, sc administered 4 hrs prior to LH-RH addition measured after 30 mins relative to vehicle-treated control; type: functional; summary of the method: as §2
[10] = system: Rattus norvegicus; assay: Antiovulatory activity in Sprague-Dawley rat at 1 mg, sc administered at 12 pm on proestrous day relative to vehicle-treated control; type: functional; summary of the method: as §3
[11] = system: Rattus norvegicus; assay: In vivo inhibition of LH-RH receptor in immature rat assessed as inhibition of LH-RH-stimulated luteinizing hormone release in serum at 300 ug, sc administered 0.5 hrs prior to LH-RH addition measured after 30 mins relative to vehicle-treated control; type: functional; summary of the method: as §2
[12] = system: Rattus norvegicus; assay: In vivo inhibition of LH-RH receptor in immature rat assessed as inhibition of LH-RH-stimulated luteinizing hormone release in serum at 300 ug, sc administered 2 hrs prior to LH-RH addition measured after 30 mins relative to vehicle-treated control; type: functional; summary of the method: as §2
[13] = system: Rattus norvegicus; assay: Antiovulatory activity in Sprague-Dawley rat at 1.5 mg, sc administered at 9 am on proestrous day relative to vehicle-treated control; type: functional

Compound	inhibition (INH) [5] [%]	inhibition (INH) [7] [%]	inhibition (INH) [8] [%]	inhibition (INH) [9] [%]	inhibition (INH) [10] [%]	also measured
CC(C)C[C@H](NC(=O)[C@@H](CCCCN)NC(=O)[C@H](Cc1ccc(O)cc1)NC(=O)[C@H](CO)NC(=O)[C@H](Cc1c[nH]c2ccccc12)NC(=O)[C@H](Cc1cnc[nH]1)NC(=O)[C@@H]1CCC(=O)N1)C(=O)N[C@@H](CCCNC(=N)N)C(=O)N1CCC[C@H]1C(=O)NCC(N)=O	–	–	–	–	–	Activity [1]: 300%; Activity [2]: 300%
CC(C)C[C@H](NC(=O)CNC(=O)[C@H](Cc1ccc(O)cc1)NC(=O)[C@H](CO)NC(=O)[C@H](Cc1c[nH]c2ccccc12)NC(=O)[C@H](Cc1cnc[nH]1)NC(=O)[C@@H]1CCC(=O)N1)C(=O)N[C@@H](CCCNC(=N)N)C(=O)N1CCC[C@H]1C(=O)NCC(N)=O	–	–	–	–	–	Activity [3]: Active; Activity [4]: Active
COc1ccc2c(c1)c(CC(=O)NCCCC[C@@H](NC(=O)[C@H](Cc1ccc(O)cc1)NC(=O)[C@H](CO)NC(=O)[C@@H](Cc1c[nH]c3ccccc13)NC(=O)[C@@H](Cc1ccccc1)NC(=O)[C@@H]1CCC(=O)N1)C(=O)N[C@@H](CC(C)C)C(=O)N[C@@H](CCCNC(=N)N)C(=O)N1CCC[C@H]1C(=O)NCC(N)=O)c(C)n2C(=O)c1ccc(Cl)cc1	7	0	0	0	–	inhibition (INH) [6]: 0%
CC(C)C[C@H](NC(=O)[C@@H](CCCCN)NC(=O)[C@H](Cc1ccc(O)cc1)NC(=O)[C@H](CO)NC(=O)[C@@H](Cc1c[nH]c2ccccc12)NC(=O)[C@@H](Cc1ccccc1)NC(=O)[C@@H]1CCC(=O)N1)C(=O)N[C@@H](CCCNC(=N)N)C(=O)N1CCC[C@H]1C(=O)NCC(N)=O ([pGlu][dF][dW]SY[dK]LRPG-NH2)	36	38	37	18	0	–
CC(C)C[C@H](NC(=O)[C@@H](CCCCNC(=O)c1ccccc1)NC(=O)[C@H](Cc1ccc(O)cc1)NC(=O)[C@H](CO)NC(=O)[C@@H](Cc1c[nH]c2ccccc12)NC(=O)[C@@H](Cc1ccccc1)NC(=O)[C@@H]1CCC(=O)N1)C(=O)N[C@@H](CCCNC(=N)N)C(=O)N1CCC[C@H]1C(=O)NCC(N)=O	–	0	–	–	11	inhibition (INH) [11]: 76%; inhibition (INH) [12]: 40%
CC(C)C[C@H](NC(=O)[C@@H](CCCCNC(=O)[C@H](Cc1ccc(O)cc1)NC(=O)[C@H](CO)NC(=O)[C@@H](Cc1c[nH]c2ccccc12)NC(=O)[C@@H](Cc1ccccc1)NC(=O)[C@@H]1CCC(=O)N1)NC(=O)[C@H](Cc1ccc(O)cc1)NC(=O)[C@H](CO)NC(=O)[C@@H](Cc1c[nH]c2ccccc12)NC(=O)[C@@H](Cc1ccccc1)NC(=O)[C@@H]1CCC(=O)N1)C(=O)N[C@@H](CCCNC(=N)N)C(=O)N1CCC[C@H]1C(=O)NCC(N)=O	62	47	43	41	73	inhibition (INH) [13]: 50%
CC(C)C[C@H](NC(=O)[C@@H](Cc1ccccc1)NC(=O)[C@H](Cc1ccc(O)cc1)NC(=O)[C@H](CO)NC(=O)[C@@H](Cc1c[nH]c2ccccc12)NC(=O)[C@@H](Cc1ccccc1)NC(=O)[C@@H]1CCC(=O)N1)C(=O)N[C@@H](CCCNC(=N)N)C(=O)N1CCC[C@H]1C(=O)NCC(N)=O	84	52	65	77	83	inhibition (INH) [13]: 67%
CC(=O)Oc1ccccc1C(=O)NCCCC[C@@H](NC(=O)[C@H](Cc1ccc(O)cc1)NC(=O)[C@H](CO)NC(=O)[C@@H](Cc1c[nH]c2ccccc12)NC(=O)[C@@H](Cc1ccccc1)NC(=O)[C@@H]1CCC(=O)N1)C(=O)N[C@@H](CC(C)C)C(=O)N[C@@H](CCCNC(=N)N)C(=O)N1CCC[C@H]1C(=O)NCC(N)=O	57	18	23	13	–	inhibition (INH) [6]: 11%
